Screening results as filed in PubChem BioAssay.
Compounds with a hit are over-represented: about 1.8% of the library has one in this group of screens.
Rin1-Abl PPI inh – human Rin1-Abl interaction inhibition; TR-FRET Rin1/Abl binding, biochemical; inhibition, % at 7.35 µM; AID 588664; P00519+Q13671; 360,000 tested, 0.4% active; in the data active means inhibition above about 5%, passing the limit was not always enough
PG9 Ab binder – small molecules binding HIV-1 gp120 antibody PG9. inhibition, % at 6.7 µM. 360,000 tested, 0.43% active. AID 624416. TR-FRET gp120-PG9 antibody binding; in the data active means inhibition above about 8.5%
Rev-erbA mod – modulates human Rev-erb alpha binding to DNA; AID 1259318; activity, % at 10 µM; 370,000 tested, 0.79% active; P20393; Rev-erbα–FITC-DNA binding, fluorescence polarization, 90 min;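 active means activity above about 14%, limit read from the data; passing the limit was not always enough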;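 further: 0% = DMSO wells with 35 nM protein and 100% = DMSO wells with 750 nM protein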
Target sequence (P20393 whole entry, looked up): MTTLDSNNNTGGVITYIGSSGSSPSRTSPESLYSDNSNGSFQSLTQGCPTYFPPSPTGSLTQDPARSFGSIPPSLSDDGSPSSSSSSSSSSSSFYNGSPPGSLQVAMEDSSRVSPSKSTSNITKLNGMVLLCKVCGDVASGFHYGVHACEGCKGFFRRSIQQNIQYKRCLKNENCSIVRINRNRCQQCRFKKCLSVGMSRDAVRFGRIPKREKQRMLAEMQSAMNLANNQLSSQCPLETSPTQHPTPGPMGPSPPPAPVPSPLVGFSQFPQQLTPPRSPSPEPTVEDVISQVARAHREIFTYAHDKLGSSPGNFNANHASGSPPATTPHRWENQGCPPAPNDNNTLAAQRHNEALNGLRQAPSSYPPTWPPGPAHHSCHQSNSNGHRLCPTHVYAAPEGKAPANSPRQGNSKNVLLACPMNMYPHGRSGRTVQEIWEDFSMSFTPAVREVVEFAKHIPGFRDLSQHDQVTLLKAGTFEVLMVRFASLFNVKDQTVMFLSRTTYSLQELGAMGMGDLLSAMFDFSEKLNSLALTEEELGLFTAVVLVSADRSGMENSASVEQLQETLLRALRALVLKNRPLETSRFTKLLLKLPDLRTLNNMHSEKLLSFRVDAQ
TbMetRS inhib – Trypanosoma brucei MetRS inhibition | purified T. brucei MetRS, ATP depletion, Kinase-Glo luminescence | inhibition, % at 11.9 µM | 360,000 tested, 0.4% active | AID 624268;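 active means inhibition above a per-plate cutoff of the control wells' mean inhibition plus 3 SD, cut at about 5.5% in these data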;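 further: 0% = DMSO wells median and 100% = median of wells with control inhibitor compound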
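Assay system: T. brucei methionyl-tRNA synthetase, purified | Medium: HEPES buffer with MgCl2, KCl, DTT, spermine, BSA, pyrophosphatase | Compound: 11.9 µM single point | Incubation: 15 min enzyme-compound preincubation, 2 h reaction, 10 min detection, 25 °C | Measured by: Kinase-Glo luciferase luminescence reporting remaining unconsumed ATP | Measure: % inhibition normalized to control-well medians | Replication: Singlicate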
Rin1 Abl conf – Rin1-Abl interaction inhibition confirmation. TR-FRET Rin1-Abl binding, purified proteins. shares compounds with Rin1-Abl PPI inh. 1,300 tested, 49% active. inhibition, % at 7.35 µM
GFP quencher – GFP fluorescence interference artifact. shares compounds with Rin1-Abl PPI inh. inhibitors/quenchers counterscreen. inhibition, % at 6.75 µM. 1,300 tested, 8.5% active. AID 602125;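 further: ABL1-eGFP fusion protein alone without its partner RIN1-SBP; 0% = protein with vehicle and 100% = wells lacking protein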
GFP quench dose – quenches GFP in dose response, Rin1-Abl counter-screen; shares compounds with Rin1-Abl PPI inh; GFP fluorescence interference/quenching counterscreen; IC50, µM; 230 tested, under 10 active; AID 602182; call rule not given here;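 further: ABL1-eGFP fusion protein alone without its RIN1 binding partner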
An asterisk follows results filed as active; · = not tested or not shown. Unless noted, no stated cut-off is given here; in the data, active means inhibition above about 6.5%; inactive means the rest.

SMILES | Rin1-Abl PPI inh | PG9 Ab binder | Rev-erbA mod | TbMetRS inhib | Rin1 Abl conf | GFP quencher | others
CC(=O)C(C(C)=O)C1(O)C(=O)c2ccccc2C1=O | 23.2* | 0.5 | 1.4 | 1.7 | 18.7* | 0.1 | GFP quench dose=>67.6
CC(=O)NC(c1ccc(N(C)C)cc1)c1cc(Cl)c2cccnc2c1O (configuration not stated) | 6.6* | -0.3 | 3.6 | -0.3 | 6.9* | 2.0
Cc1[nH]n(-c2ccccc2)c(=O)c1C(c1cccc([N+](=O)[O-])c1)c1c(C)[nH]n(-c2ccccc2)c1=O | 9.1* | -1.3 | 9.0 | -0.6 | 0.0 | -1.0
C=CCN(CC=C)C(=S)NC(=O)Cc1cccc2ccccc12 | 10.3* | 0.8 | 0.3 | -1.8 | -2.1 | -1.4
COc1ccc(C(=O)Nc2ccccc2C(=O)Nc2ccccc2C(=O)O)cc1 | 5.6* | -1.3 | -2.5 | -0.3 | 4.7 | 0.0
CSc1nc(N)c2c3c(sc2n1)COC(C(C)C)C3 (configuration not stated) | -1.0 | 4.4 | 19.3 | -1.1 | · | ·
O=C1N(Cc2cccnc2)C[C@@H]2C[C@@H](c3ccc4nsnc4c3)N3CCC[C@@]123 | 15.5* | -1.7 | 1.1 | 0.0 | 15.9* | 0.2
CCN(CC)C(=O)c1ccc2c(c1)NC(=O)C(C)(C)O2 | · | · | -6.0 | · | · | ·
Cc1c(S(=O)(=O)N2CCN(C(=O)c3ccco3)CC2)c(=O)n(C)c(=O)n1C | 8.2* | -1.3 | 4.8 | 0.6 | -0.7 | -0.1
COCCC1CCCCN1C(=O)c1ccc(OC2CCN(C(C)=O)CC2)c(OC)c1 (configuration not stated) | 12.9* | -1.5 | 2.7 | 0.0 | -0.7 | -0.3
COC(=O)[C@]12C[C@H](CC(=O)N3CCSCC3)C(=O)N(Cc3ccccc3)C1=C[C@H](COCc1ccccc1)O[C@@H]2C | · | · | -4.5 | · | · | ·
Cc1cc2nc3ccc(N(C)C)cc3nc2cc1N | 15.0* | -34.9 | -40.4 | 0.4 | -11.6 | 33.8*
CC1CN(S(=O)(=O)c2cccc(C(=O)N(C)C3CCCCC3)c2)CC(C)O1 (configuration not stated) | -1.8 | 1.3 | 0.8 | -0.3 | · | ·
Cc1cc2cc(CNC(=S)Nc3ccc(OC(F)(F)F)cc3)ccc2[nH]1 | 6.1* | 0.3 | -2.7 | 0.0 | 1.6 | -0.1
COc1cccc(C2(O)CCN(C(=O)c3cccs3)CC2)c1 | 6.7* | 0.2 | -1.7 | 0.9 | 0.9 | -0.4
Cc1ccc(C)c2[nH]c(=O)c(C(c3nnnn3Cc3ccco3)N3CCc4ccccc4C3)cc12 (configuration not stated) | 6.2* | -1.9 | 0.6 | 0.3 | 0.1 | 1.5
CC[C@]12c3[nH]c4ccc(OC)cc4c3CCN1C(=O)C(CC(=O)NCC13CC4CC(CC(C4)C1)C3)C[C@@H]2C(=O)N1CCN(C(=O)C2CC2)CC1 (some centres not stated) | 19.4* | 0.7 | -1.8 | -0.8 | 23.8* | 0.9 | GFP quench dose=>67.5
C=CCn1c(SCC(=O)NCc2ccco2)nc2sc3c(c2c1=O)CCCC3 | 1.1 | -0.9 | -2.5 | -1.2 | · | ·
N/C(=N\OC(=O)c1ccc([N+](=O)[O-])cc1)c1cccnc1 | 0.7 | 0.4 | 0.3 | 0.6 | · | ·
CCCCSc1nnc(-c2c[nH]c3ccccc23)n1C | 3.3 | -0.1 | -6.1 | 2.0 | · | ·
COc1ccccc1OCC(=O)OCC(=O)NCCN1C(=O)CSC1=O | 1.2 | 1.5 | -2.8 | -1.1 | · | ·
C/C=C\C1=C(C(=O)O)N2C(=O)C(NC(=O)C(N)c3ccc(O)cc3)C2SC1 (configuration not stated) | · | · | 1.3 | · | · | ·
O=C1C(Cl)=C(N2CCCCC2)C(=O)C(Cl)=C1c1cnc(N2CCCCC2)s1 | 4.8 | · | · | 0.2 | · | ·
CCc1nccn1CC(=O)c1ccc(O)c(O)c1 | · | · | 0.3 | · | · | ·
CC[n+]1c(C)n(C)c2cc(S(=O)(=O)N(C)C)ccc21 | 8.9* | -4.2 | 5.1 | -0.1 | -0.9 | -2.8
O=C(CSc1nnc(-c2ccco2)n1-c1ccc(Cl)cc1)Nc1ccccc1-c1ccccc1 | · | · | 3.2 | · | · | ·
